Results from ChEMBL document CHEMBL1828598, “Discovery of gemfibrozil analogues that activate PPARα and enhance the expression of gene CPT1A involved in fatty acids catabolism” (Eur J Med Chem, 2011).
pEC50: −log10 of the molar value. Calls of active or inactive are those of the source. The calls are words filed in the database; no cut-off is given here.

What was measured:
[1] = target: T1, Peroxisome proliferator-activated receptor alpha (Homo sapiens, UniProt Q07869); test: Agonist activity at Gal4-fused PPARalpha expressed in HEK293 cells after 18 hrs by dual luciferase reporter gene assay; assay type: functional, cell-based; conditions: for EC50: hek293; for pEC50: read-out: EC50
T1 sequence (Q07869 whole entry): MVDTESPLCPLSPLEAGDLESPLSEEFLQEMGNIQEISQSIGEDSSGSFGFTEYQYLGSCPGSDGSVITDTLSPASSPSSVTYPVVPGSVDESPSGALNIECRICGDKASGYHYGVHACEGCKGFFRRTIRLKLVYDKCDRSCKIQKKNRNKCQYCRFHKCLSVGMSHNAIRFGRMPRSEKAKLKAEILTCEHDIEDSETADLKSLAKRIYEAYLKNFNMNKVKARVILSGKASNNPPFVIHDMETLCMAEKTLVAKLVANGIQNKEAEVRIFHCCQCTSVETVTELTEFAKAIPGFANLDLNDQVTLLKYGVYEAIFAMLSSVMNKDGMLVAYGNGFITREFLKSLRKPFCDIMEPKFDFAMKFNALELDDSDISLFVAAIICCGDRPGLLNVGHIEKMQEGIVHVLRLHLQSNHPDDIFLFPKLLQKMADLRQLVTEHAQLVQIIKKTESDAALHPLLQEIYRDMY
How it was run: (§1)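 HEK293 cells were grown in DMEM with 10% FCS, penicillin/streptomycin, sodium pyruvate and nonessential amino acids at 37 °C, 5% CO2. The next day they were transfected in serum-free medium by calcium phosphate with GAL4-PPARα LBD (30 ng), firefly luciferase reporter (50 ng), renilla normalization vector (20 ng) and carrier DNA. Ligands were added 8 h later for 18 h. Efficacy is given as % of maximal gemfibrozil fold induction, from at least three separate experiments.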

[2] = target: T2, Peroxisome proliferator-activated receptor alpha (Homo sapiens) (UniProt Q07869); test: Agonist activity at Gal4-fused PPARalpha expressed in HEK293 cells after 18 hrs by dual luciferase reporter gene assay relative to gemfibrozil; assay type: functional, cell-based; how it was run: as §1
T2 sequence (whole entry): T1 sequence (Q07869 whole entry)

HEK293 = test: Selectivity ratio of EC50 for Gal4-fused PPARalpha expressed in HEK293 cells to EC50 for Gal4-fused PPARgamma expressed in HEK293 cells; assay type: cell-based
[3] = target: T2, Peroxisome proliferator-activated receptor alpha (Homo sapiens); test: Agonist activity at PPARalpha in human HepG2 cells assessed as upregulation of CPT1a mRNA expression at 0.1 to 100 uM after 24 hrs by quantitative RT-PCR analysis; assay type: functional, cell-based
How it was run: (§2)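 HepG2 cells were kept in DMEM with 10% FCS and 1% penicillin/streptomycin and seeded at 5 × 10⁵ cells/well the day before. They were treated 24 h with ligands in DMSO diluted in growth medium, and vehicle-only cells served as controls. Total RNA was taken with TRIzol and DNase-treated. CPT1A mRNA was measured by RT-qPCR against cyclophilin and normalized to vehicle-treated cells. Data are mean ± SEM of four independent determinations run in duplicate.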

[4] = target: T2, Peroxisome proliferator-activated receptor alpha (Homo sapiens); test: Agonist activity at PPARalpha in human HepG2 cells assessed as upregulation of CPT1a mRNA expression after 24 hrs by quantitative RT-PCR analysis; assay type: functional, cell-based; how it was run: as §2
[5] = target: T2, Peroxisome proliferator-activated receptor alpha (Homo sapiens); test: Agonist activity at PPARalpha in human HepG2 cells assessed as upregulation of CPT1a mRNA expression at 10 uM after 24 hrs by quantitative RT-PCR analysis relative to gemfibrozil; assay type: functional, cell-based; how it was run: as §2
[6] = target: T2, Peroxisome proliferator-activated receptor alpha (Homo sapiens); test: Agonist activity at PPARalpha in human HepG2 cells assessed as upregulation of CPT1a mRNA expression at 100 uM after 24 hrs by quantitative RT-PCR analysis relative to gemfibrozil; assay type: functional, cell-based; how it was run: as §2

Structure (SMILES) | EC50 [1] | pEC50 [1] | Efficacy [2] | Ratio EC50 (HEK293) | Activity [3] | Activity [4] | fold change (FC) [5] | fold change (FC) [6]
O=C(O)CCCCOc1ccc(/N=N/c2ccccc2)cc1 | Not Active | – | – | – | – | – | – | –
O=C(O)CCCCOc1ccc(NC(=O)Nc2ccccc2)cc1 | – | 5.03 | 106% | 1.3 | inactive | – | – | –
O=C(O)CCCCOc1ccc(C(=O)c2ccccc2)cc1 | – | 4.57 | 123% | 1 | – | – | – | –
O=C(O)CCCCOc1ccc(/C=C/c2ccccc2)cc1 | – | 4.73 | 206% | 1.1 | – | – | – | –
C=CCc1ccc(OCCCC(C)(C)C(=O)O)c(OC)c1 | – | 5.18 | 117% | 1 | inactive | – | – | –
CC(C)(CCCOc1ccc(C(=O)/C=C/c2ccccc2)cc1)C(=O)O | – | 4.21 | 165% | 2.1 | – | – | – | –
CC(=O)c1ccc(OCCCC(C)(C)C(=O)O)cc1 | Not Active | – | – | – | – | – | – | –
O=C(O)CCCCOc1ccc(C(=O)/C=C/c2ccccc2)cc1 | – | 3.96 | 235% | 3 | – | – | – | –
O=C(O)CCCCOc1ccc(Oc2ccccc2)cc1 | Not Active | – | – | – | – | – | – | –
CC(C)(CCCOc1ccc(/C=C/c2ccccc2)cc1)C(=O)O | – | 6.00 | 223% | 1.4 | – | Dose-dependent effect | 2 | 6
CC(C)(CCCOc1ccc(/N=N/c2ccccc2)cc1)C(=O)O | – | 4.36 | 76% | 0.8 | – | – | – | –
CC(C)(CCCOc1ccc(Oc2ccccc2)cc1)C(=O)O | – | 5.04 | 118% | 1.4 | – | – | – | –
CC(=O)c1ccc(OCCCCC(=O)O)cc1 | Not Active | – | – | – | – | – | – | –
CC(C)(CCCOc1ccc(C(=O)c2ccccc2)cc1)C(=O)O | – | 5.03 | 82% | 0.9 | – | – | – | –
Cc1ccc(C)c(OCCCC(C)(C)C(=O)O)c1 [GEMFIBROZIL] | – | 4.23 | – | 0.7 | Active | – | – | –
C=CCc1ccc(OCCCCC(=O)O)c(OC)c1 | – | 4.95 | 94% | 0.8 | inactive | – | – | –
